Test results taken from paper PMC11964602 (Bioactive Materials, 2025).
Like-named read-outs stand apart in the source and are kept apart here. Where no end group is shown, it is not given here.

Assays:
[1] = Cytotoxicity assay; assay type: cell-based, human
How it was run: (§1)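 Cells seeded at 10,000 per well and grown 24 h. They were then given medium containing 6.25–50 μg/mL peptide, with medium alone as control, for 24 h at 37 °C, 5% CO2. CCK-8 reagent was added and incubated 1 h at 37 °C, and absorbance read at 450 nm. Cytotoxicity was calculated from the OD values.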

[2] = tested on: HUVECs; assay: Cytotoxicity assay; assay type: cell-based, human; conditions: HUVECs; 6.25–50 μg/mL; 24 h
How it was run: as §1

[3] = tested on: HUVECs; assay: Tube formation assay with H2O2-generated ROS; assay type: cell-based, human; conditions: 25 μg/mL, 24 h
How it was run: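 Confluent HUVECs were harvested and seeded at 1 × 10^4 cells per chamber on basement membrane matrix (Geltrex)-coated chamber slides. ROS groups received H2O2 (200 μM solution). Parent and metabolite peptides were each at 25 μg/mL in medium. After 24 h incubation, tubular networks were imaged by bright-field microscopy and tube parameters quantified by image analysis.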

[4] = Cytotoxicity assay; assay type: cell-based, mouse
How it was run: as §1

[5] = tested on: NIH/3T3; assay: Cytotoxicity assay; assay type: cell-based, mouse; conditions: NIH/3T3; 6.25–50 μg/mL; 24 h
How it was run: as §1

[6] = tested on: HUVECs; assay: Wound healing assay; assay type: cell-based, human; conditions: 25 μg/mL, 8 h, vs control
How it was run: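 A confluent HUVEC monolayer was scratched with a sterile 200 μL pipette tip and debris washed off with PBS. Medium containing peptide at 25 μg/mL was added, and cells migrated 8 h at 37 °C. Bright-field images were taken at 0 and 8 h and wound areas measured by image analysis. Percent closure was computed from initial area minus 8-h area. Three experiments were run, each in triplicate wells.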

[7] = tested on: rat RBCs; assay: Hemolysis assay; assay type: cell-based; conditions: 62.5–1000 μg/mL, 37 °C, 30 min
How it was run: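 Rat RBCs in glycine-buffered stabilizing saline were exposed to test peptide at 62.5, 125, 250, 500 or 1000 μg/mL for 30 min at 37 °C in a water bath, then centrifuged. Supernatant absorbance was read at 540 nm. RBCs in stabilizing buffer defined 0% hemolysis and 0.1% SDS (final) defined 100%.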

[8] = tested on: CPB, porcine carboxypeptidase; conditions: cited from earlier work
[9] = target: SARS-CoV-2 main protease (M^pro) (SARS-CoV-2 (Wuhan-Hu-1 isolate)) (UniProt P0DTD1)
[10] = target: T1, SARS-CoV-2 main protease (M^pro) (SARS-CoV-2 (Wuhan-Hu-1 isolate), UniProt P0DTD1); assay: ITC
[11] = target: T1, SARS-CoV-2 main protease (M^pro); assay: cell-based or functional assay

## CC[C@H](C)[C@H](NC(=O)[C@H](CCC(=O)O)NC(=O)[C@H](C)NC(=O)[C@H](CCSC)NC(=O)[C@H](CC(=O)O)NC(=O)[C@@H]1CCCN1C(=O)[C@H](CCCCN)NC(=O)[C@H](CC(=O)O)NC(=O)[C@H](CO)NC(C)=O)C(=O)N[C@@H](CCC(=O)O)C(=O)N[C@@H](CCCCN)C(=O)N[C@@H](Cc1ccccc1)C(=O)N[C@@H](CC(=O)O)C(=O)N[C@@H](CCCCN)C(=O)N[C@@H](CO)C(=O)N[C@@H](CCCCN)C(=O)N[C@@H](CC(C)C)C(=O)N[C@@H](CCCCN)C(=O)N[C@@H](CCCCN)C(=O)N[C@H](C(=O)N[C@@H](CCC(=O)O)C(=O)N[C@H](C(=O)N[C@@H](CCC(N)=O)C(=O)N[C@@H](CCC(=O)O)C(=O)N[C@@H](CCCCN)C(=O)N[C@@H](CC(N)=O)C(=O)N1CCC[C@H]1C(=O)N[C@@H](CC(C)C)C(=O)N1CCC[C@H]1C(=O)N[C@@H](CO)C(=O)N[C@@H](CCCCN)C(=O)N[C@@H](CCC(=O)O)C(=O)N[C@H](C(=O)N[C@H](C(=O)N[C@@H](CCC(=O)O)C(=O)N[C@@H](CCC(N)=O)C(=O)N[C@@H](CCC(=O)O)C(=O)N[C@@H](CCCCN)C(=O)N[C@@H](CCC(N)=O)C(=O)N[C@@H](C)C(=O)NCC(=O)N[C@@H](CCC(=O)O)C(=O)N[C@@H](CO)C(=O)O)[C@@H](C)CC)[C@@H](C)O)[C@@H](C)O)[C@@H](C)O [Ac-Tβ4, Acetyl-thymosin β4]
[1]
  viability: > 90%
[2]
  cytotoxicity: No cytotoxicity
[3]
  tube formation under H2O2 (ROS scavenging): failed to mitigate ROS-induced damage
[4]
  viability: > 90%
[5]
  cytotoxicity: No cytotoxicity
[6]
  wound closure: significantly enhanced wound closure
[7]
  hemolytic activity, OD values compared to 0.1 % SDS: < 1.5%

## Ac-Tβ4_31-43: peptide metabolite of Ac-Tβ4, amino acids 31-43 (KETIEQEKQAGES; Thymosin beta-4; UniProt P62328 32-44, looked up, fragment)
[8]
  detected as metabolite of Ac-Tβ4: CPB: D ^a

## FDKS peptide
[9]
  IC50 of inhibition of SARS-CoV-2 M^pro, FRET-based enzymatic assay: 63.2 µM

## Ac-SDKPDMAEIEKFDKSKL [Ac-Tβ_(1-17), acetyl-thymosin β4 (amino acid 1-17)]
[10]
  Kd: 22 µM
  dH: -11.4 kcal/mol
  stoichiometry N: 0.87
[11]
  IC50 of inhibition of SARS-CoV-2 M^pro, FRET-based enzymatic assay: 22.4 µM

## Ac-SDKPDMAEIEKFDK [Ac-Tβ_(1-14), acetyl-thymosin β4 (amino acids 1-14)]
[10]
  Kd: 19.4 µM
  dH: 40.3 kcal/mol
  stoichiometry N: 1.05
[11]
  IC50 of inhibition of SARS-CoV-2 M^pro, FRET-based enzymatic assay: 26.1 µM
